Converted amounts (≈) assume the structure as drawn. The source made the active and inactive calls. The rule behind the calls is not given here.
What was measured:
[1] = system: ASK; assay: Cytotoxicity against human ASK cells after 3 days by SRB assay; format: functional, cell-based
Outline: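 ASK cell line: human astrocytoma.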

[2] = system: ZR-75-1; assay: Cytotoxicity against human ZR-75-1 cells after 3 days by SRB assay; format: functional; conditions: ZR-75-1, 72 h, read-out: ED50 (the source's name)
[3] = Cytotoxicity against human KBVIN cells in presence of 1 ug/ml vinblastine after 3 days by SRB assay; format: functional; conditions: 72 h, read-out: ED50 (the source's name)
[4] = system: Lu1; assay: Cytotoxicity against human Lu1 cells after 3 days by SRB assay; format: functional; conditions: Lu1, 72 h, read-out: ED50 (the source's name)
[5] = system: LNCaP; assay: Cytotoxicity against human LNCAP cells after 3 days by SRB assay; format: functional; conditions: 72 h, read-out: ED50 (the source's name)
[6] = Cytotoxicity against human KBVIN cells after 3 days by SRB assay; format: functional; conditions: 72 h, read-out: ED50 (the source's name)
[7] = system: KB; assay: Cytotoxicity against human KB cells after 3 days by SRB assay; format: functional; conditions: 72 h, read-out: ED50 (the source's name)
[8] = target: Human immunodeficiency virus type 1 reverse transcriptase (Human immunodeficiency virus 1) (UniProt Q72547); assay: Inhibition of HIV1 reverse transcriptase
[9] = system: Plasmodium falciparum; assay: Antimalarial activity against Plasmodium falciparum by [3H]hypoxanthine uptake; format: functional, organism-based

Row | SMILES | ED50 [1] | EC50 [2] [µg/mL] | EC50 [3] [µg/mL] | EC50 [4] [µg/mL] | EC50 [5] [µg/mL] | EC50 [6] [µg/mL] | EC50 [7] [µg/mL] | Activity [8] | Activity [9]
1 | Cc1c2ccncc2c(C)c2c1[nH]c1ccccc12 [ELLIPTECINE] | inactive | 0.9 (≈ 3.65 µM) | 0.2 | 0.2 (≈ 0.812 µM) | 0.8 (≈ 3.25 µM) | 0.3 (≈ 1.22 µM) | 0.04 (≈ 0.162 µM) | – | –
2 | C=C1C(=O)[C@]23[C@H](O)[C@H]1CC[C@H]2[C@@]12CO[C@@]3(O)C[C@@H]1C(C)(C)CC[C@@H]2O [MEGATHYRIN A] | inactive | 1.8 (≈ 5.17 µM) | 8.9 | 3.4 (≈ 9.76 µM) | 1.8 (≈ 5.17 µM) | 19.1 (≈ 54.8 µM) | 1.1 (≈ 3.16 µM) | inactive | inactive
3 | C=C1C(=O)[C@]23[C@H](O)[C@H]1CC[C@H]2[C@@]12CO[C@@]3(O)C[C@@H]1C(C)(C)CC[C@@H]2OC(C)=O [RABDOCOETSIN B] | inactive | 0.8 (≈ 2.05 µM) | 7.2 | 0.5 (≈ 1.28 µM) | 0.6 (≈ 1.54 µM) | > 20 | 0.3 (≈ 0.768 µM) | inactive | inactive
4 | COc1cc2c(c(OC)c1OC)-c1ccc(OC)c(=O)cc1[C@@H](NC(C)=O)CC2 [COLCHICINE] | Active | 0.1 (≈ 0.25 µM) | 0.6 | 0.2 (≈ 0.501 µM) | 0.06 (≈ 0.15 µM) | 3.5 (≈ 8.76 µM) | 0.2 (≈ 0.501 µM) | – | –
5 | C=C1C(=O)[C@]23C[C@H]1C[C@H](O)[C@H]2[C@@]12CO[C@@]3(O)C[C@@H]1C(C)(C)CC[C@@H]2O [RABDOCOETSIN C] | inactive | 1 (≈ 2.87 µM) | > 20 | 0.4 (≈ 1.15 µM) | 0.7 (≈ 2.01 µM) | > 20 | 0.6 (≈ 1.72 µM) | inactive | inactive
6 | C=C1C(=O)[C@]23C[C@H]1C[C@H](OC(C)=O)[C@H]2[C@@]12CO[C@@]3(O)C[C@@H]1C(C)(C)CC[C@@H]2O [RABDOCOETSIN D] | inactive | 0.8 (≈ 2.05 µM) | 12.1 | 0.9 (≈ 2.3 µM) | 0.8 (≈ 2.05 µM) | 9.5 (≈ 24.3 µM) | 0.5 (≈ 1.28 µM) | inactive | inactive

Reference: ChEMBL document CHEMBL1148073, “Cytotoxic diterpenoids from Isodon megathyrsus” (1994)
